Data taken from ChEMBL document CHEMBL4411287, “Discovery and optimization of a series of 3-substituted indazole derivatives as multi-target kinase inhibitors for the treatment of lung squamous cell carcinoma” (Eur J Med Chem, 2019).
pIC50: −log10 of the molar value. Activity calls are given as the source filed them. The calls are words filed in the database; no cut-off is given here.

How the values were obtained:
[1] = Antiproliferative activity against human UM-UC-14 cells harboring FGFR3 mutation after 72 hrs by CCK8 assay; format: functional, cell-based; conditions: UMUC14, 72 h
Method in brief: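 Cells seeded at low density in growth medium and compounds added the next day. Incubated 72 h, then proliferation read by sulforhodamine B, MTT or CCK-8. IC50 obtained by four-parameter concentration-response curve fitting.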

[2] = molecular target: Receptor-type tyrosine-protein kinase FLT3 (Homo sapiens) (UniProt P36888); assay: Inhibition of FLT-3 (unknown origin) at 100 nM relative to control
Sequence of Receptor-type tyrosine-protein kinase FLT3 (Homo sapiens) (P36888 whole entry, the tested form may be a part): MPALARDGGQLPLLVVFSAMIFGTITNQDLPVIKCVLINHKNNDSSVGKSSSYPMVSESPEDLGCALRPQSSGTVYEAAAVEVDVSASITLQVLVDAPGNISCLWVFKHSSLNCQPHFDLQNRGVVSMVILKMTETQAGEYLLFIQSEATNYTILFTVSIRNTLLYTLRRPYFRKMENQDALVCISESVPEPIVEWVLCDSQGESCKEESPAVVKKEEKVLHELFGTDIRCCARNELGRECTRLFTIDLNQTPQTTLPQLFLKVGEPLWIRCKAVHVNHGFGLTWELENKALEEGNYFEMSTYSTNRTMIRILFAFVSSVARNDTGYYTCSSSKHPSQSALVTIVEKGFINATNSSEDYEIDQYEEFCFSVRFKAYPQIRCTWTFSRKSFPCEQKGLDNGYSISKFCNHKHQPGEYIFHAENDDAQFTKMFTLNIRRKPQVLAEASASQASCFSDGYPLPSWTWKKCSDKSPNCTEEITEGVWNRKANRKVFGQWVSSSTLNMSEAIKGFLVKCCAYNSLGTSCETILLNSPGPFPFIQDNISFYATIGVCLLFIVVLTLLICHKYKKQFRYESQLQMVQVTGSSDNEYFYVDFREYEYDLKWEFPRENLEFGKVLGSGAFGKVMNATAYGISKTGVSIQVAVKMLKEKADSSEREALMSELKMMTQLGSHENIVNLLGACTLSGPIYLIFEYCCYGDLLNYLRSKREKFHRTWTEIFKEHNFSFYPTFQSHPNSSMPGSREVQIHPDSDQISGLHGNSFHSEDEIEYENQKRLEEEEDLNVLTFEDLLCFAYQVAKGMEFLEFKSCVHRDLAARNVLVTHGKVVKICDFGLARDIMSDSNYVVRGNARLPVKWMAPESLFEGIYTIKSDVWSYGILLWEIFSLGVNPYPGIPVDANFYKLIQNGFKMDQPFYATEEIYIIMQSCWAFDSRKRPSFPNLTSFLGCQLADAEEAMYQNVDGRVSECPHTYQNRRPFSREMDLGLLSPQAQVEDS
Method in brief: (§1)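 Purified recombinant kinase domains run in ELISA on precoated poly(Glu,Tyr) 4:1 (20 µg/mL) with 10 µM ATP in 50 mM HEPES pH 7.4, 50 mM MgCl2, 0.5 mM MnCl2, 0.2 mM Na3VO4, 1 mM DTT; 1% DMSO control; 60 min at 37 °C. Phosphotyrosine read by PY99 antibody, HRP anti-mouse IgG, OPD/H2O2 at 490 nm; inhibition = [1−A490/A490control]×100%; two separate experiments.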

[3] = molecular target: T1, Ephrin type-B receptor 2 (Homo sapiens) (UniProt P29323); assay: Inhibition of EPH-B2 (unknown origin) at 1000 nM relative to control; method in brief: as §1
T1 sequence (whole entry): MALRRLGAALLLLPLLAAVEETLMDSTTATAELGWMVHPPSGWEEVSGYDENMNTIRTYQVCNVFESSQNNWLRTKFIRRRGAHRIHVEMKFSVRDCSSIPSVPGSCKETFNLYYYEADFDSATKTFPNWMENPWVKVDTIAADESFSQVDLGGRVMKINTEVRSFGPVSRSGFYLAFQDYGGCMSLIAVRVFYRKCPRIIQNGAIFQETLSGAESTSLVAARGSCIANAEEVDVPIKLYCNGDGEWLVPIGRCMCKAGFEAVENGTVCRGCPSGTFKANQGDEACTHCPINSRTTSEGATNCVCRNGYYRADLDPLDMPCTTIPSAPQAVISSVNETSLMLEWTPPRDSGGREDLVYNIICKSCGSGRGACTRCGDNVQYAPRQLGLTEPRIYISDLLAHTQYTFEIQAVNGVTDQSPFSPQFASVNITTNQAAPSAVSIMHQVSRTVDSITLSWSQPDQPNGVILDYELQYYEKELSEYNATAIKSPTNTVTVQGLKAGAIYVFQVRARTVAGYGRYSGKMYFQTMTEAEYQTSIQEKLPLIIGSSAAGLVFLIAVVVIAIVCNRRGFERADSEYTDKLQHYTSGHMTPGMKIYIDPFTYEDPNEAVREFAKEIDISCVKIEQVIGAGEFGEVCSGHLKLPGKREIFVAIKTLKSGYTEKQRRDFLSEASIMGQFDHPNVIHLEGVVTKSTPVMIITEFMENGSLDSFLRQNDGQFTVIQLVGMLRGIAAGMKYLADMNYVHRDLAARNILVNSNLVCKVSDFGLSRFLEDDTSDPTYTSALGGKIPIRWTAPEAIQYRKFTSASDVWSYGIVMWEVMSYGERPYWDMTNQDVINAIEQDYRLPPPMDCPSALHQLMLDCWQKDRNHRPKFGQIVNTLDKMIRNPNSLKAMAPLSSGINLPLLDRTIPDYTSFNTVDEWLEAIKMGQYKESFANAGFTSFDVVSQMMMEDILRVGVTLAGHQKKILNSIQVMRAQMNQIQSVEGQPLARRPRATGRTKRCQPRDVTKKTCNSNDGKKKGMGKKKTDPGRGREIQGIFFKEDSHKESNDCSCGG

[4] = molecular target: Tyrosine-protein kinase ABL1 (Homo sapiens) (UniProt P00519); assay: Inhibition of ABL (unknown origin) at 100 nM relative to control
Sequence of Tyrosine-protein kinase ABL1 (Homo sapiens) (P00519 whole entry): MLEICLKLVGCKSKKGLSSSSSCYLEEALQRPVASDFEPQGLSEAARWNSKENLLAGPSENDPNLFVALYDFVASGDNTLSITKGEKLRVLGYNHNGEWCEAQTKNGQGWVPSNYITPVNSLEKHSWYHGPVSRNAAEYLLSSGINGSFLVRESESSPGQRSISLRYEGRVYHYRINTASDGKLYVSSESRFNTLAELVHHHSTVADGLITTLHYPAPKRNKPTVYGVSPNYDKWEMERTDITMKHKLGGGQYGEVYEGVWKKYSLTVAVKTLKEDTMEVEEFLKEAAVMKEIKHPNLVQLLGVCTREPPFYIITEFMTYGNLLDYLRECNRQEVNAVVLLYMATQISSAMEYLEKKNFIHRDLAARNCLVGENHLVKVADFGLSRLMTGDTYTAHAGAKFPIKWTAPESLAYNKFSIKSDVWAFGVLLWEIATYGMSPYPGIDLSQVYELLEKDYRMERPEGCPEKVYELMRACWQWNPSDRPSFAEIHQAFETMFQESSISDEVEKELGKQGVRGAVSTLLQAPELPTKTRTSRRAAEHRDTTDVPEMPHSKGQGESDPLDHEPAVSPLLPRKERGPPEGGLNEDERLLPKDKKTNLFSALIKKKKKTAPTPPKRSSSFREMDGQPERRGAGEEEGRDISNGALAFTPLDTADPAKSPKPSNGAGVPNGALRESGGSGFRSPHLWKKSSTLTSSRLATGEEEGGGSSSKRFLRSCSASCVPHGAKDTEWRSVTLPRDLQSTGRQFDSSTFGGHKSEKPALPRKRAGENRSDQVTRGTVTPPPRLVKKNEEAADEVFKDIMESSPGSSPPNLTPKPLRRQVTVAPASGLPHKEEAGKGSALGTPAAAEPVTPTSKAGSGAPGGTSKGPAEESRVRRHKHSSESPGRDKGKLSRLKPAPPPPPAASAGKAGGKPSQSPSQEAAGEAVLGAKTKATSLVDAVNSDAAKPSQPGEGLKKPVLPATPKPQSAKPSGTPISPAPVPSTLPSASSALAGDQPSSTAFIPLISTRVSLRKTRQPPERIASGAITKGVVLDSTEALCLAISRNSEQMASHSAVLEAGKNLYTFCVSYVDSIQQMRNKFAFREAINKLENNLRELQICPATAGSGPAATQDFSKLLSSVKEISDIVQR

[5] = system: NCI-H2286; assay: Antiproliferative activity against human NCI-H2286 cells after 72 hrs by CCK8 assay; conditions: NCI-H2286, 72 h
[6] = molecular target: Tyrosine-protein kinase receptor UFO (Homo sapiens) (UniProt P30530); assay: Inhibition of AXL (unknown origin) at 100 nM relative to control
[7] = molecular target: Fibroblast growth factor receptor 2 (Homo sapiens) (UniProt P21802); assay: Inhibition of FGFR2 in human SNU-16 cells assessed as decrease in ERK phosphorylation at 25 to 200 nM after 2 hrs by Western blot analysis; format: cell-based
Method in brief: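 SNU-16 cells exposed to compound for 2 h at 37 °C, lysed in 1× SDS sample buffer, resolved by 10% SDS-PAGE and blotted to nitrocellulose; probed for phospho-FGFR, FGFR2, phospho-ERK, ERK and GAPDH, then HRP anti-rabbit or anti-mouse IgG; enhanced chemiluminescence detection.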

[8] = molecular target: Tyrosine-protein kinase JAK2 (Homo sapiens) (UniProt O60674); assay: Inhibition of JAK2 (unknown origin) at 10 nM relative to control; method in brief: as §1
[9] = molecular target: Hepatocyte growth factor receptor (Homo sapiens) (UniProt P08581); assay: Inhibition of c-Met (unknown origin) at 10 nM relative to control
Method in brief: (§2)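 ELISA with purified recombinant kinase on plates precoated with poly(Glu,Tyr) 4:1 at 20 µg/mL. ATP 10 µM in HEPES pH 7.4 buffer with MgCl2, MnCl2, Na3VO4 and DTT. Run 60 min at 37 °C. Detected with anti-phosphotyrosine PY99, HRP secondary antibody and o-phenylenediamine, read at 490 nm. Inhibition % = [1 − A490/A490 control]×100. 1% DMSO as negative control.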

[10] = molecular target: Receptor tyrosine-protein kinase erbB-2 (Homo sapiens) (UniProt P04626); assay: Inhibition of ErbB2 (unknown origin) at 100 nM relative to control; method in brief: as §1
Sequence of Receptor tyrosine-protein kinase erbB-2 (Homo sapiens) (P04626 whole entry): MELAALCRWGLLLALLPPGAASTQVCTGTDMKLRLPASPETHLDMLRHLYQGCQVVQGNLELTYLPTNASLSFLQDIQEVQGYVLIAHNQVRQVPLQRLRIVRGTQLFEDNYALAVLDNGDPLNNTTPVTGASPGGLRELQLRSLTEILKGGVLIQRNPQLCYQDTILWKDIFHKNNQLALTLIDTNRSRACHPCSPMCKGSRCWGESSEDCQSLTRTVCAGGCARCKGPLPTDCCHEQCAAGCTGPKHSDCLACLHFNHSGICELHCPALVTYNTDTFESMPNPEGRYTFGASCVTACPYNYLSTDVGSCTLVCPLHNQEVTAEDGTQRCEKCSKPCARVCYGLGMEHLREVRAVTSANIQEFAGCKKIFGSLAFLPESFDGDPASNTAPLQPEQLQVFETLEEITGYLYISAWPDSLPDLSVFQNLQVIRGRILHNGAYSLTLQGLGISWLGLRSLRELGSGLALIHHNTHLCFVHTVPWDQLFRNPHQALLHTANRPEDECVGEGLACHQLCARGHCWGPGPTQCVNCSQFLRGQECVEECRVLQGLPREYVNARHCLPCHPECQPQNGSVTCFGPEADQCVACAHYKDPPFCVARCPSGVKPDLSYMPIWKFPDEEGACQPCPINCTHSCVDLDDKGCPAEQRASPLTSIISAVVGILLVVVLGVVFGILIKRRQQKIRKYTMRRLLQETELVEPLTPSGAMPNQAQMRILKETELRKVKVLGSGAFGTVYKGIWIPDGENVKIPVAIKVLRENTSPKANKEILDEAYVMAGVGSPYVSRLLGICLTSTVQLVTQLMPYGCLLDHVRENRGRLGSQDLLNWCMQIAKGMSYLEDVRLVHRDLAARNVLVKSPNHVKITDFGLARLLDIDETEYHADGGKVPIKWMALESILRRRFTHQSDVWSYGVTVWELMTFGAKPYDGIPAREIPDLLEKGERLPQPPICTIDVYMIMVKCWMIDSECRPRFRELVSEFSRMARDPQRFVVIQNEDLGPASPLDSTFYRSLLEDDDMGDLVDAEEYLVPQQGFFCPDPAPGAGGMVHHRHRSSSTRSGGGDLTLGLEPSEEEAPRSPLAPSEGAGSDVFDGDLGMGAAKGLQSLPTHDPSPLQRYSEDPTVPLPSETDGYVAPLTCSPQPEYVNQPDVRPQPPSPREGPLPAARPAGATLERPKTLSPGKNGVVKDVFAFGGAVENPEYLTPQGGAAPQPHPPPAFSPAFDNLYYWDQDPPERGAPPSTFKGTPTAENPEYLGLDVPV

[11] = molecular target: Proto-oncogene tyrosine-protein kinase Src (Homo sapiens) (UniProt P12931); assay: Inhibition of c-Src (unknown origin) at 10 nM relative to control; method in brief: as §2
Sequence of Proto-oncogene tyrosine-protein kinase Src (Homo sapiens) (P12931 2-536 limits assumed): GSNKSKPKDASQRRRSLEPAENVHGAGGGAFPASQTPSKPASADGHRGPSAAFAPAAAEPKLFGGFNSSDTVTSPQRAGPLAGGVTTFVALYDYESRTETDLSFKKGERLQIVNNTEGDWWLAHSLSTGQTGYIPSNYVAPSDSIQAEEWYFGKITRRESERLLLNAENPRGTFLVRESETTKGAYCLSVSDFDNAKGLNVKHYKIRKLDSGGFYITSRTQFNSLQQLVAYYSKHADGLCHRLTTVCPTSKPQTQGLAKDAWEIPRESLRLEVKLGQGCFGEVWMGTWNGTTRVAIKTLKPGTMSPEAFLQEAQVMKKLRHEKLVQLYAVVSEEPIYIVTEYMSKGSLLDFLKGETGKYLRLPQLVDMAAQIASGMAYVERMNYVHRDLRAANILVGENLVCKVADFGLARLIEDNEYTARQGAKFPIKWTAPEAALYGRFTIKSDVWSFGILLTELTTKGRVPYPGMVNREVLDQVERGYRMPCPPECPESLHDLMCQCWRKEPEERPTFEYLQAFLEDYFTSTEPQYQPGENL

[12] = molecular target: Cyclin-dependent kinase 1 (Homo sapiens) (UniProt P06493); assay: Inhibition of CDK1 (unknown origin) at 10 nM relative to control
[13] = molecular target: Vascular endothelial growth factor receptor 1 (Homo sapiens) (UniProt P17948); assay: Inhibition of VEGFR1 (unknown origin) at 100 nM relative to control; method in brief: as §2
[14] = molecular target: Tyrosine-protein kinase JAK1 (Homo sapiens) (UniProt P23458); assay: Inhibition of JAK1 (unknown origin) at 1000 nM relative to control; method in brief: as §1
[15] = molecular target: Cyclin-dependent kinase 6 (Homo sapiens) (UniProt Q00534); assay: Inhibition of CDK6 (unknown origin) at 100 nM relative to control
[16] = molecular target: Epidermal growth factor receptor (Homo sapiens) (UniProt P00533); assay: Inhibition of EGFR (unknown origin) at 100 nM relative to control
Sequence of Epidermal growth factor receptor (Homo sapiens) (P00533 whole entry): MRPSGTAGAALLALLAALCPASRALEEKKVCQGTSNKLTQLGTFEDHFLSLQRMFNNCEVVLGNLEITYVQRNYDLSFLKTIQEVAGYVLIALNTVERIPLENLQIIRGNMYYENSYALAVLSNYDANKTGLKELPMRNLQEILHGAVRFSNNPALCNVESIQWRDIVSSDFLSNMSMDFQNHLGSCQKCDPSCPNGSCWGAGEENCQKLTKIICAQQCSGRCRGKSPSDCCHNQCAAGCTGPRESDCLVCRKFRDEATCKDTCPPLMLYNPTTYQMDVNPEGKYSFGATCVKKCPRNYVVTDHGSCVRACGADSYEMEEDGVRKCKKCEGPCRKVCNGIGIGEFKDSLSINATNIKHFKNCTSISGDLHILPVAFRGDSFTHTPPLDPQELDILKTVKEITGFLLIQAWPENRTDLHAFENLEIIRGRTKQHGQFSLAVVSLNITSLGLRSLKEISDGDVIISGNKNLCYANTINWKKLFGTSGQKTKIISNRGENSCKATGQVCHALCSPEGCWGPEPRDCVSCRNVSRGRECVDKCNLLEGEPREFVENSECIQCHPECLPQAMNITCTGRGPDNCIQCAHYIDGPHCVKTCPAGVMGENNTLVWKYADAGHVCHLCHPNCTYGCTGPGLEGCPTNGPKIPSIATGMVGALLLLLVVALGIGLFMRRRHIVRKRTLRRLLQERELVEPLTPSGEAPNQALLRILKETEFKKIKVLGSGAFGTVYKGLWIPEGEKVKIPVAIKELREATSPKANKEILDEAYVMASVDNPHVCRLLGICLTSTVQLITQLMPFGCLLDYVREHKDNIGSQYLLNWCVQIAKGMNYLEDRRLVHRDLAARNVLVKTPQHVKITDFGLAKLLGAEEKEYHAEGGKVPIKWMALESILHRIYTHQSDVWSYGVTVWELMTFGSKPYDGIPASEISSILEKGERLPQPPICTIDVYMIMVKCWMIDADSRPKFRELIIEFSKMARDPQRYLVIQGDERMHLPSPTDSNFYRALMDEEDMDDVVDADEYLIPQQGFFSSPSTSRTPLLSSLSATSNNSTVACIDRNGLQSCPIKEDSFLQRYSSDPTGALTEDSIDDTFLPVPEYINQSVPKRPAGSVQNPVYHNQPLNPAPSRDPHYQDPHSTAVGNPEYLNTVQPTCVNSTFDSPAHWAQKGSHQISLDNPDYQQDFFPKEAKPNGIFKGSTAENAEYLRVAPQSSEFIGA

Cc1ccc(C(=O)Nc2cccc(C(F)(F)F)c2)cc1-c1ccc2c(-c3cnn(C4CC4)c3)n[nH]c2c1
pIC50 [1]: 6.51
inhibition [2]: 80.6%
inhibition [3]: 86.9%
inhibition [4]: 100%
pIC50 [5]: 7.03
inhibition [6]: 72.6%
inhibition [7]: Active
inhibition [8]: 5.4%
inhibition [9]: 0.2%
inhibition [10]: 5.6%
inhibition [11]: 64.5%
inhibition [12]: -0.1%
inhibition [13]: 46.8%
inhibition [14]: 31.2%
inhibition [15]: 2.6%
inhibition [16]: 33.9%
